This note sets out measurements from ChEMBL document CHEMBL4422684, “Identification of novel lysine demethylase 5-selective inhibitors by inhibitor-based fragment merging strategy” (Bioorg Med Chem, 2019).

Test [1] deals with T1, Lysine-specific demethylase 2A (Homo sapiens) (UniProt Q9Y2K7).
T1 sequence (whole entry): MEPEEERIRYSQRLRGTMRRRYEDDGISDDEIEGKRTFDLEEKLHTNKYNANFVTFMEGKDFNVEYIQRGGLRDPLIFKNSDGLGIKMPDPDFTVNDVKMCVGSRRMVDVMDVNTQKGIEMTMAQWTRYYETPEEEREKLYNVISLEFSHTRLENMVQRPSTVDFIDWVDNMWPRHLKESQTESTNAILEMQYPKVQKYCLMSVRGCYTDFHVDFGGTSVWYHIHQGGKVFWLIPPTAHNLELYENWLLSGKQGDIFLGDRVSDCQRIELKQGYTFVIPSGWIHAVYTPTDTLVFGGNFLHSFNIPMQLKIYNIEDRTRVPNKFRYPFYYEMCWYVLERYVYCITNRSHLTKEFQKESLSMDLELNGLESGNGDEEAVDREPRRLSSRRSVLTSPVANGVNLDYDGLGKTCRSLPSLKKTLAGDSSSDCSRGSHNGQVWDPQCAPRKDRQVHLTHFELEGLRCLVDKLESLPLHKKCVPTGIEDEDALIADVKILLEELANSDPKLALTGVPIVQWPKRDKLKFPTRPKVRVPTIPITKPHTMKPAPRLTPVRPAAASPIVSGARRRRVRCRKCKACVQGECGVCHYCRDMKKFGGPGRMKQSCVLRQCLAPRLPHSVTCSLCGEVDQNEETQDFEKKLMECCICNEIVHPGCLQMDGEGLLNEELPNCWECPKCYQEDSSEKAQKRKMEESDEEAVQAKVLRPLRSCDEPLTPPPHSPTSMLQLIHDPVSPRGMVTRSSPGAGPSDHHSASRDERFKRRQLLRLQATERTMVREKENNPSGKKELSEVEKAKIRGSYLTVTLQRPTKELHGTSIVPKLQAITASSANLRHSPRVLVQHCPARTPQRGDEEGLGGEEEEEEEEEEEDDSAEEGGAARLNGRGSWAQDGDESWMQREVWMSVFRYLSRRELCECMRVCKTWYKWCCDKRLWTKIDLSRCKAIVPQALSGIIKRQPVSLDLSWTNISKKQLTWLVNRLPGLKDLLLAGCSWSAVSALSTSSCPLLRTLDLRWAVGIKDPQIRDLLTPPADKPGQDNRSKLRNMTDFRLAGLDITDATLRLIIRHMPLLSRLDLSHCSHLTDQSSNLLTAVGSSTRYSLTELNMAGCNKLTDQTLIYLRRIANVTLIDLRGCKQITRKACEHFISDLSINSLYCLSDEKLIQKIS
Description: Inhibition of human N-terminal FLAG/Avi-tagged KDM2A (2 to 700 residues) expressed in baculovirus infected Sf9 insect cells at 50 uM using H3(21-44)-K36(Me2)-GK(Biotin)/2-OG as substrate measured after 1 hr by Alphalisa assay relative to control. The gist of the method:
(§1)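 AlphaLISA demethylase assay in 50 mM HEPES pH 7.5, 0.1% BSA, 0.01% Tween 20 with DMSO. Enzyme and inhibitor combined, then peptide plus 2-OG (50 µM), Fe(II) (5 µM) and ascorbate (100 µM) in the added mix; 1 h at room temperature with shaking.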

Test [2] concerns the target Lysine-specific demethylase 6B (Homo sapiens, UniProt O15054). The experiment in a line: Inhibition of human C-terminal FLAG-tagged KDM6B (1043 to end residues) expressed in baculovirus infected Sf9 insect cells using H3(21-44)-K27(Me3)-GK(Biotin)/2-OG as substrate measured after 1 hr by Alphalisa assay. An outline of the steps:
as §1

In test [3] the target is T2, Lysine-specific demethylase 4A (Homo sapiens) (UniProt O75164).
T2 sequence (whole entry): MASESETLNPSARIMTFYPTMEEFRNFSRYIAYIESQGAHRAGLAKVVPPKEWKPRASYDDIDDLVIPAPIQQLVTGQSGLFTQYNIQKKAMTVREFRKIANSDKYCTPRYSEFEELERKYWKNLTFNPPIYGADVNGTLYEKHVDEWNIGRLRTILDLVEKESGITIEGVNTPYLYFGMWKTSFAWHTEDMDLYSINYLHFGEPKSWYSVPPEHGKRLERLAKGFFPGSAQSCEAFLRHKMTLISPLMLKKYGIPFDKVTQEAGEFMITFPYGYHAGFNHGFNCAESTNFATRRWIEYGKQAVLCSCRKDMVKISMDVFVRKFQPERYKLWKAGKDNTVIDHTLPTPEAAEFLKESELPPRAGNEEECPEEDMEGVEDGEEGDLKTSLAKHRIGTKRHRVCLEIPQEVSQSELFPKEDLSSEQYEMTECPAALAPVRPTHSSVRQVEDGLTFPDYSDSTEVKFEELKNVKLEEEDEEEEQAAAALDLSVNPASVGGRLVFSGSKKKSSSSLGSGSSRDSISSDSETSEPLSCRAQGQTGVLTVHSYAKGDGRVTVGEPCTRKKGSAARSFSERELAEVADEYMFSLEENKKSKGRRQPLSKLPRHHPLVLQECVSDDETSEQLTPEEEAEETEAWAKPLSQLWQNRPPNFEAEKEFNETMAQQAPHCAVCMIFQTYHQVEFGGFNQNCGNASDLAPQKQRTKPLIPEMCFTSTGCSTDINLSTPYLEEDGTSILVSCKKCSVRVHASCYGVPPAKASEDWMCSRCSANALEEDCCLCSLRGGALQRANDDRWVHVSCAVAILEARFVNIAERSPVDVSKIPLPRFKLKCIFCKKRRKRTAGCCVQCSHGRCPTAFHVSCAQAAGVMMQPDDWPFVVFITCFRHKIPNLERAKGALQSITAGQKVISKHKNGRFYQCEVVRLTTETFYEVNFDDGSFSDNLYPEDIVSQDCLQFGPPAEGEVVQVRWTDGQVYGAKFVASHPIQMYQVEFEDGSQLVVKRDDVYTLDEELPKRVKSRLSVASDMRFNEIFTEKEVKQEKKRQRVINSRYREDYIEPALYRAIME
Description: Inhibition of human N-terminal His-tagged KDM4A (1 to 350 residues) expressed in Escherichia coli at 25 uM using H3(21-44)-K36(Me3)-GK(Biotin)/2-OG as substrate measured after 1 hr by Alphalisa assay relative to control. An outline of the steps:
as §1

The target in test [4] is Lysine-specific demethylase 5A (Homo sapiens, UniProt P29375). Description: Inhibition of human C-terminal FLAG-tagged KDM5A (1 to 1090 residues) expressed in baculovirus infected Sf9 insect cells at 25 uM using H3(1-21)K4(Me3)-GGK(Biotin)/2-OG as substrate measured after 1 hr by Alphalisa assay relative to control. An outline of the steps:
as §1

In test [5] the target is T2, Lysine-specific demethylase 4A (Homo sapiens). The experiment in a line: Inhibition of human N-terminal His-tagged KDM4A (1 to 350 residues) expressed in Escherichia coli at 50 uM using H3(21-44)-K36(Me3)-GK(Biotin)/2-OG as substrate measured after 1 hr by Alphalisa assay relative to control. The gist of the method:
as §1

Chain of Lysine-specific demethylase 6B (O15054 whole entry): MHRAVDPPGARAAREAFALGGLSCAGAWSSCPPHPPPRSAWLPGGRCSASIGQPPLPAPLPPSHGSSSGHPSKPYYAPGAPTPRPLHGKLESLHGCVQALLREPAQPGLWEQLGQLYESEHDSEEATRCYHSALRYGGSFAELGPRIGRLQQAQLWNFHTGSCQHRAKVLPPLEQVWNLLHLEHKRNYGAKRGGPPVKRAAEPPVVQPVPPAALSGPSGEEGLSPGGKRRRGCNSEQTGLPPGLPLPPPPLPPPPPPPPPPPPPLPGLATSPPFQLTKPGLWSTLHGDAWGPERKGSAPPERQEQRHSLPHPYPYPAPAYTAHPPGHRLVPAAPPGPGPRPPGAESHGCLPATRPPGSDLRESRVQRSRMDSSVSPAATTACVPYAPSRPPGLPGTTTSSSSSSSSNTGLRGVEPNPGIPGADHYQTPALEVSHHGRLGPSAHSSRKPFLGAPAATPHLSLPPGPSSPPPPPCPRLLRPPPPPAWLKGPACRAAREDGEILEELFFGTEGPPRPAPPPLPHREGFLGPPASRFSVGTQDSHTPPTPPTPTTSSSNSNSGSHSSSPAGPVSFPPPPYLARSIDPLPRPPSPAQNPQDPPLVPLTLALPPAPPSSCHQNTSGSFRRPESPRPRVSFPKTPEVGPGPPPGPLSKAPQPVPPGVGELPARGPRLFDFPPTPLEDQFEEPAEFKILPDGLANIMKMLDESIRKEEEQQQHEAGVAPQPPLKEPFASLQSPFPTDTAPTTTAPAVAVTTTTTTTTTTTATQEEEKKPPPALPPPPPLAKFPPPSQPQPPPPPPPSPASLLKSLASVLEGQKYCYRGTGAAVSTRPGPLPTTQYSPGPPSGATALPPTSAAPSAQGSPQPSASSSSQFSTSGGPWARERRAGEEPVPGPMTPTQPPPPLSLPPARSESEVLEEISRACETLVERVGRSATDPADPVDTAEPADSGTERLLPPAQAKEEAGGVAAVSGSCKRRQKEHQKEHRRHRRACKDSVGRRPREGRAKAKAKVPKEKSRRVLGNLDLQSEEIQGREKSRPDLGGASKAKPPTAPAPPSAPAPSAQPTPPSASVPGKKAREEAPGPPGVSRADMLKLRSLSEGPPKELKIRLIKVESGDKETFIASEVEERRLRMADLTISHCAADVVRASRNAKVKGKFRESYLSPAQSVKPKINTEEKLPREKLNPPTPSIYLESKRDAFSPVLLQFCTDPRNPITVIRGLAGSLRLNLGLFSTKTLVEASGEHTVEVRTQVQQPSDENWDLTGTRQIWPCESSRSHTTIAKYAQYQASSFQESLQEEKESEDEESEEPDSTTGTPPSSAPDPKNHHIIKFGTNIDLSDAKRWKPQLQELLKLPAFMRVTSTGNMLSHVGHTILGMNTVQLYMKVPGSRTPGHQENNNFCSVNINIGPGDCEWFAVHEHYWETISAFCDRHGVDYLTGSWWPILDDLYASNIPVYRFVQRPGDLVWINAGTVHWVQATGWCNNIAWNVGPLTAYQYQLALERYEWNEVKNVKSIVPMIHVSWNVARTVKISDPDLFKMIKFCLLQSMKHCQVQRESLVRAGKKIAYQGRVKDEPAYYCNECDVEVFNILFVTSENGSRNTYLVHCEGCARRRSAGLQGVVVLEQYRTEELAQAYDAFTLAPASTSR
Chain of Lysine-specific demethylase 5A (P29375 whole entry, the tested form may be a part): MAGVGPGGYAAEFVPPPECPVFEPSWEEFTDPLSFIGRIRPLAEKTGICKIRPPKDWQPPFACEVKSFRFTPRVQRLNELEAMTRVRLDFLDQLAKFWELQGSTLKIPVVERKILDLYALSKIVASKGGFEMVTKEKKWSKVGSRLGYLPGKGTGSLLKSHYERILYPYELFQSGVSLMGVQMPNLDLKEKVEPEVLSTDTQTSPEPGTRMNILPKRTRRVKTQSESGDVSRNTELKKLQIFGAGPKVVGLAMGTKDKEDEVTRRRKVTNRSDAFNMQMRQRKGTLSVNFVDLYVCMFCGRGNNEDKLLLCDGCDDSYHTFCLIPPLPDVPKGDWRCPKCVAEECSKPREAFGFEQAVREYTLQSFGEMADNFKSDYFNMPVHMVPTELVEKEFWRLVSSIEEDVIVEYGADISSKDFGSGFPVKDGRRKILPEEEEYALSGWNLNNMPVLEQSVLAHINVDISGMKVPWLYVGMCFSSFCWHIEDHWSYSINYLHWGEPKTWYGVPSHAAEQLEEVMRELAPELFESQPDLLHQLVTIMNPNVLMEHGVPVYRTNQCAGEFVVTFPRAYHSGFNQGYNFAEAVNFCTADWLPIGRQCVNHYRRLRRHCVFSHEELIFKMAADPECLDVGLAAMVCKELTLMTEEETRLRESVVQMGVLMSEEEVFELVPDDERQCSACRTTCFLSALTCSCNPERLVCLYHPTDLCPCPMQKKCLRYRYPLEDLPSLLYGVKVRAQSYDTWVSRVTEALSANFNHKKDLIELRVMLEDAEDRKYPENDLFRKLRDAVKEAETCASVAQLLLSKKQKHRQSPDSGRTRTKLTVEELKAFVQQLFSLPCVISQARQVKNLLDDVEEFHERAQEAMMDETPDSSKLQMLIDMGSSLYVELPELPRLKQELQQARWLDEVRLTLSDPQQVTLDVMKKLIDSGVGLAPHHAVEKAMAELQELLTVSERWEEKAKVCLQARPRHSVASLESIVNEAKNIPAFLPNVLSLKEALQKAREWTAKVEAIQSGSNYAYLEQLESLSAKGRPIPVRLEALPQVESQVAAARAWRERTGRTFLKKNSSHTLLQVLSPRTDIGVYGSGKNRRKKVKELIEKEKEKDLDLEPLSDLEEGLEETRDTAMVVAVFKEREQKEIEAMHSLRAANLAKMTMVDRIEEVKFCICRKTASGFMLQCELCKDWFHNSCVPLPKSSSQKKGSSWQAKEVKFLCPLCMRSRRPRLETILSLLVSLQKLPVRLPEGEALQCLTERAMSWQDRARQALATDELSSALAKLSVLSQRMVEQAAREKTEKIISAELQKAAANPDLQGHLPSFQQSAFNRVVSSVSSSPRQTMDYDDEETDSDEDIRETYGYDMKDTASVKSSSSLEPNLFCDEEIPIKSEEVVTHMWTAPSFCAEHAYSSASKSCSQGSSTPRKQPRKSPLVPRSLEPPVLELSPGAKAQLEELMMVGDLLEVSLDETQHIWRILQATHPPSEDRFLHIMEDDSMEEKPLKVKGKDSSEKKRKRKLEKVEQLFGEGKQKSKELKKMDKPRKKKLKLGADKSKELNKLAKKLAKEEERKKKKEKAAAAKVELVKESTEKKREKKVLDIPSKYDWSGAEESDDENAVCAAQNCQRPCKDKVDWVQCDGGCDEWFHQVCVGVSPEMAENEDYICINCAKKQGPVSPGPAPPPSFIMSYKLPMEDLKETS

Consider `CC(C)c1c(-c2ccccc2)[nH]c2c(C#N)cnn2c1=O`, for which the inhibition in test [1] was determined as 25.7%; in test [3], 35.9%; in test [4], 100%; in test [5], 61.1%. Further, the half-maximal inhibitory concentration (IC50) in test [2] amounted to 14.3 µM.
Turning to `CCCCCCN(C)CCc1ccc(-c2[nH]c3c(C#N)cnn3c(=O)c2C(C)C)cc1`, the inhibition worked out at 38.4% in test [1], 32.4% in test [3] and 71% in test [5].
Consider `CCCCCN(C)CCCCC(=O)N(O)CCC(=O)O`, for which the figures for the inhibition in test [1], in test [4] and in test [5] were 51.7%, 89.9% and 25.4%, respectively.
As for `CCCCCCN(C)Cc1ccc(-c2[nH]c3c(C#N)cnn3c(=O)c2C(C)C)cc1`, the inhibition in test [1] was found to be 13.4%; in test [5], 32.5%. Further, the IC50 in test [2] was > 50 µM.
